Our source for the Ratio IC50, IC50 and inhibition values is ChEMBL document CHEMBL4422684, “Identification of novel lysine demethylase 5-selective inhibitors by inhibitor-based fragment merging strategy” (Bioorg Med Chem, 2019).

The target of experiment [1] is Lysine-specific demethylase 5A (Homo sapiens, UniProt P29375). Nature of the experiment: Potency index, ratio of CPI-455 IC50 to test compound IC50 for human C-terminal FLAG-tagged KDM5A (1 to 1090 residues) expressed in baculovirus infected Sf9 insect cells.
Experiment [2] concerns the target T1, Lysine-specific demethylase 2A (Homo sapiens, UniProt Q9Y2K7).
T1 sequence (Q9Y2K7 whole entry): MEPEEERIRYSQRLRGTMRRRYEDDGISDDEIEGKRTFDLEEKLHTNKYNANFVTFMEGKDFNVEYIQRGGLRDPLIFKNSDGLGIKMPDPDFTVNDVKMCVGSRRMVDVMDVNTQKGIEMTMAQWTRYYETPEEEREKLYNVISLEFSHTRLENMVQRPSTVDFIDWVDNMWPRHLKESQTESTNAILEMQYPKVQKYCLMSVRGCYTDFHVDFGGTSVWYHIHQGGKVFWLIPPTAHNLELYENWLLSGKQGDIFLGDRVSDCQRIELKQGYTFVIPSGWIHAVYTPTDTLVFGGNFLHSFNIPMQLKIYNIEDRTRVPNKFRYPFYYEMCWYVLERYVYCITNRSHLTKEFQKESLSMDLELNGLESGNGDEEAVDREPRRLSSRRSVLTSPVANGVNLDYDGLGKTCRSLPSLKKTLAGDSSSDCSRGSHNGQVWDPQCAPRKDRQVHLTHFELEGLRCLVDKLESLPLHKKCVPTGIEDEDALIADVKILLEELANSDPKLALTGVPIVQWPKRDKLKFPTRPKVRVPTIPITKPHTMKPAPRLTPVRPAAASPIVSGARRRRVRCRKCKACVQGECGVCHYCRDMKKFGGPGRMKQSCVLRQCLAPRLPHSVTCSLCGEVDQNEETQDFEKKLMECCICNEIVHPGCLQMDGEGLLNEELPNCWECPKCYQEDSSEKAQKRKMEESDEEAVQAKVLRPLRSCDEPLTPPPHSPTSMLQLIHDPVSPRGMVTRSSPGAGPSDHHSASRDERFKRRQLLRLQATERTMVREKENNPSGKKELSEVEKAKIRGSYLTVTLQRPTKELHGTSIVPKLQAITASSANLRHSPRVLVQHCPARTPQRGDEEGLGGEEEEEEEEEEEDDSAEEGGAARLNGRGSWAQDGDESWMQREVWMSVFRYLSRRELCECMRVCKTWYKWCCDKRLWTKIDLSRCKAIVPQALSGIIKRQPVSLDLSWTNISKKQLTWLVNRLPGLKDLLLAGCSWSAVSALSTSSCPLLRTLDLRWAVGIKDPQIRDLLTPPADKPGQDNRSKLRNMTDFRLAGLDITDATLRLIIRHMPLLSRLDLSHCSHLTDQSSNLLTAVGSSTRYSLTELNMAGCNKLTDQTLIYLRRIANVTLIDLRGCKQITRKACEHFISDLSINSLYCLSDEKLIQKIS
Nature of the experiment: Inhibition of human N-terminal FLAG/Avi-tagged KDM2A (2 to 700 residues) expressed in baculovirus infected Sf9 insect cells using H3(21-44)-K36(Me2)-GK(Biotin)/2-OG as substrate measured after 1 hr by Alphalisa assay. An outline of the steps:
(§1)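 AlphaLISA demethylase assay in 50 mM HEPES pH 7.5, 0.1% BSA, 0.01% Tween 20 with DMSO. Enzyme and inhibitor combined, then peptide plus 2-OG (50 µM), Fe(II) (5 µM) and ascorbate (100 µM) in the added mix; 1 h at room temperature with shaking.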

The target of experiment [3] is Histone lysine demethylase PHF8 (Homo sapiens, UniProt Q9UPP1). The experiment is described as follows: Inhibition of human N-terminal FLAG-tagged KDM7B (2 to 525 residues) expressed in baculovirus infected Sf9 insect cells using H3(1-21)K9(Me2)-GGK(Biotin)/2-OG as substrate measured after 1 hr by Alphalisa assay. In short, it runs like this:
as §1

Experiment [4] deals with T2, Lysine-specific demethylase 3A (Homo sapiens) (UniProt Q9Y4C1).
T2 sequence (whole entry): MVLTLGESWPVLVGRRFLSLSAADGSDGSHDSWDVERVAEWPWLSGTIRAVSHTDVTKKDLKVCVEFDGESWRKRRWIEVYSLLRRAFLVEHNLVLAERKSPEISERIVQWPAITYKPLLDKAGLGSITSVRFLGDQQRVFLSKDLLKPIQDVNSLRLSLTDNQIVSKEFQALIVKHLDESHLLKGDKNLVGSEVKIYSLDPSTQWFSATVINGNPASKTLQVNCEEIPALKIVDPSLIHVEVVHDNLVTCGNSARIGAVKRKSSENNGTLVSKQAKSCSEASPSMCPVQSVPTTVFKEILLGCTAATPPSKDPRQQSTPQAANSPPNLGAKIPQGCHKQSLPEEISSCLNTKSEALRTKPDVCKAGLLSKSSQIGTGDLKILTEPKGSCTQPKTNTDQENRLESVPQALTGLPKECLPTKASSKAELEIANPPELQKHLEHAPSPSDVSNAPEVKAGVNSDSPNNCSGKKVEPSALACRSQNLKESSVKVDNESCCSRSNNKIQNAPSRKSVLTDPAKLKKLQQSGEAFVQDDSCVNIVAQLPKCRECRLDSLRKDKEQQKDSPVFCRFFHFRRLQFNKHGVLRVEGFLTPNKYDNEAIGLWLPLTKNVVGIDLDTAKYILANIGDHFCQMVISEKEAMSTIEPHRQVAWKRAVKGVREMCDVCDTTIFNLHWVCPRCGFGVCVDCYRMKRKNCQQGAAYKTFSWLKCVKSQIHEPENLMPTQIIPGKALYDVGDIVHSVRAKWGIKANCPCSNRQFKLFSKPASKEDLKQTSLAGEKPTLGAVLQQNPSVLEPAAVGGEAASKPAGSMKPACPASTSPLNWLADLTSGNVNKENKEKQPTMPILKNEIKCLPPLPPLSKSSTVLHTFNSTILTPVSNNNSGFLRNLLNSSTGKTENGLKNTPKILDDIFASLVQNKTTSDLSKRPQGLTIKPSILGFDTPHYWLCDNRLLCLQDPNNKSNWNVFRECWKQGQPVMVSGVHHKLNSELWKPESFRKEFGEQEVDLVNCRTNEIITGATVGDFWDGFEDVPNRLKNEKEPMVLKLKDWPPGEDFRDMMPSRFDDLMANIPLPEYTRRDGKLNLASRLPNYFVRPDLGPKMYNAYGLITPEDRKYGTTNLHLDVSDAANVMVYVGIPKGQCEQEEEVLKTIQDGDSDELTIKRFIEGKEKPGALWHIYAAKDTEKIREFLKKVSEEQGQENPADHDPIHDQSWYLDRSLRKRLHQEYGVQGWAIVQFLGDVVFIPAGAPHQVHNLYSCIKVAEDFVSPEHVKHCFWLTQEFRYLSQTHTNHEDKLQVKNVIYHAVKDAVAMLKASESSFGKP
The experiment is described as follows: Inhibition of human N-terminal FLAG-tagged KDM3A (2 to 1321 residues) expressed in baculovirus infected Sf9 insect cells at 25 uM using H3(1-21)K9(Me1)-GGK(Biotin)/2-OG as substrate measured after 1 hr by Alphalisa assay relative to control. An outline of the steps: as §1

Chain of Lysine-specific demethylase 5A (P29375 whole entry, the tested form may be a part): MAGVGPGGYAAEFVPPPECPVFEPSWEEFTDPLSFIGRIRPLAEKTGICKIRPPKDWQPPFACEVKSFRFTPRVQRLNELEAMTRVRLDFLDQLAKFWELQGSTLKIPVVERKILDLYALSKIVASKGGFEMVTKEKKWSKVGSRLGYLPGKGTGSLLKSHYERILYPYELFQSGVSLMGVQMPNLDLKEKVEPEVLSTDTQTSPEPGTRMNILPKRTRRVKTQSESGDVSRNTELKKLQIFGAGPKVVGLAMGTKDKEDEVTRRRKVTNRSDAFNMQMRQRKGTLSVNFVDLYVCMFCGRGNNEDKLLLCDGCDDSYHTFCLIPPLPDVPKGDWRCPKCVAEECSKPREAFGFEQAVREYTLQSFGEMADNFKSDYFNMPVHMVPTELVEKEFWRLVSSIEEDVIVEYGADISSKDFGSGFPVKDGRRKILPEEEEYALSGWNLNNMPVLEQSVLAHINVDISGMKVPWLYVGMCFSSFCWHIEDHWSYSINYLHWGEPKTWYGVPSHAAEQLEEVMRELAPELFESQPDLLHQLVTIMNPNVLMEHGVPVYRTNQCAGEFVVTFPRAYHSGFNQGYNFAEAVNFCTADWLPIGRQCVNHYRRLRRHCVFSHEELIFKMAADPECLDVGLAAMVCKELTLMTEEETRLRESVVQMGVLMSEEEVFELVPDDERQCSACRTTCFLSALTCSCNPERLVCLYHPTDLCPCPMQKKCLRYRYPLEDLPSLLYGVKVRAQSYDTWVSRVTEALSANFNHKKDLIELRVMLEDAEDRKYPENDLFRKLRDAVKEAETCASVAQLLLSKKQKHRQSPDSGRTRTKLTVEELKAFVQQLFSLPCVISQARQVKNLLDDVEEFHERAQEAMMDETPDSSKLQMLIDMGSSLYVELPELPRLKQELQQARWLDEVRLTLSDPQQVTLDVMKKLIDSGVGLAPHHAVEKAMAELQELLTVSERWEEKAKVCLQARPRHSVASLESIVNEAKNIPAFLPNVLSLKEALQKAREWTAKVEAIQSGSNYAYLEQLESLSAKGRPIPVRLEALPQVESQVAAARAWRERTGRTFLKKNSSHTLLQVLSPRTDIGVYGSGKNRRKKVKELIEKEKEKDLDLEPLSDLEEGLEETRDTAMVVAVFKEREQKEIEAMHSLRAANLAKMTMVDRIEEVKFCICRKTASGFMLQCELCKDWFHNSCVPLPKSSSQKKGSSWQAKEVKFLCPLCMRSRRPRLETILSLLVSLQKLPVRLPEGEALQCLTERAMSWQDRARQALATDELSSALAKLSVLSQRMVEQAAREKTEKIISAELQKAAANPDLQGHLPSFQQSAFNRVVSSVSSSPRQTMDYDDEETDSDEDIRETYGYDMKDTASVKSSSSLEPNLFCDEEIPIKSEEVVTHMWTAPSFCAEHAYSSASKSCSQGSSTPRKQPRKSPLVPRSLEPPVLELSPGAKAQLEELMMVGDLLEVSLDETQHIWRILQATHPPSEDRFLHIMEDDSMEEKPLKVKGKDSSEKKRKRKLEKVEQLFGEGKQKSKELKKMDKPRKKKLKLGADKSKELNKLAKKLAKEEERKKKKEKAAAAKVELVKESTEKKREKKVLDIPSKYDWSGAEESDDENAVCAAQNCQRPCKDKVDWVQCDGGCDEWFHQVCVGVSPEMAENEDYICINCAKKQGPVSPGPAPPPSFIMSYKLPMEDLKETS
Chain of Histone lysine demethylase PHF8 (Q9UPP1 whole entry, the tested form may be a part): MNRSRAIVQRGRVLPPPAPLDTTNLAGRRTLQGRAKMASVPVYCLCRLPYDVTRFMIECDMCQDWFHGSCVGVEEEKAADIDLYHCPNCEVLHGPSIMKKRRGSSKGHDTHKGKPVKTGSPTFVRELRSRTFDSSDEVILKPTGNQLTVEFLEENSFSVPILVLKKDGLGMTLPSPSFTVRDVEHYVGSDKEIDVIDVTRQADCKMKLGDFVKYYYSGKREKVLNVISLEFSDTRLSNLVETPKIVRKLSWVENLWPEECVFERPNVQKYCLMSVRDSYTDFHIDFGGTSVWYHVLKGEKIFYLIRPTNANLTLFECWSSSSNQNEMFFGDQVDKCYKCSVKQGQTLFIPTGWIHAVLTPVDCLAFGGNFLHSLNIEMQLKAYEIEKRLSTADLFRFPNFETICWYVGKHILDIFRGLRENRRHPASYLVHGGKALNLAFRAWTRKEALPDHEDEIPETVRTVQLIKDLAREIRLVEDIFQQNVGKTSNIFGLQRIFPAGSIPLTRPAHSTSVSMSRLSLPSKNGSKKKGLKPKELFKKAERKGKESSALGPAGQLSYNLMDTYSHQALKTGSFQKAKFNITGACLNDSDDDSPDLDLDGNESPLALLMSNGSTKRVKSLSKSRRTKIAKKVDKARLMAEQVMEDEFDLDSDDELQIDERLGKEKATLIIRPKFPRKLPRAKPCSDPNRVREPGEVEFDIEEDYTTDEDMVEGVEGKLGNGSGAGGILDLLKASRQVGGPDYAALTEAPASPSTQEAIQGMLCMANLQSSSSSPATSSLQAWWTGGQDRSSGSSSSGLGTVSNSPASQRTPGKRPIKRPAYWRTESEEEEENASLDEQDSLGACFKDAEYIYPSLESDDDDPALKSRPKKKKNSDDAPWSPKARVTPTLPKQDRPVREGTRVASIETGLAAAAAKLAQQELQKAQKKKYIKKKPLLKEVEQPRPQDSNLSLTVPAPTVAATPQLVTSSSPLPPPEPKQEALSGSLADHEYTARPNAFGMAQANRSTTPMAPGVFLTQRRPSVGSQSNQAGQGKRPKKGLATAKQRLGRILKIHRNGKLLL

Regarding `CCCCCCN(C)Cc1ccc(-c2[nH]c3c(C#N)cnn3c(=O)c2C(C)C)cc1`, the Ratio IC50 in experiment [1] was 22. Besides, the IC50 in experiment [2] and in experiment [3] was greater than 50 µM throughout. Besides, the inhibition in experiment [4] amounted to 13%.
